Screens: PubChem BioAssay, Broad Institute
IDH1 R132H inh: IDH1 R132H (human) inhibition. IDH1 R132H reductase, diaphorase/resazurin fluorescence, 60 min. inhibition, % at 10 µM. 0.18% of 70,000 active. AID 624101; in the data active = inhibition above about 34%; inconclusive = no clear call, values can overlap the other calls; inactive = below about 11%;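 also: 0% = DMSO and 100% = no enzyme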
GASC1 inh: KDM4C (human) demethylase inhibition. 0.15% of 96,000 active. inhibition, % at 12.5 µM. AID 720574. GST-KDM4C 2-372, H3K9me3 peptide, LANCE TR-FRET. Q9H3R0;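 active = mean replicate inhibition above about 25%, with at least 55% of replicates also reaching it, limit read from the data, passing the limit was not always enough; inconclusive = only one of those two conditions met; inactive = neither condition met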
Target sequence (Q9H3R0 2-372 limits assumed): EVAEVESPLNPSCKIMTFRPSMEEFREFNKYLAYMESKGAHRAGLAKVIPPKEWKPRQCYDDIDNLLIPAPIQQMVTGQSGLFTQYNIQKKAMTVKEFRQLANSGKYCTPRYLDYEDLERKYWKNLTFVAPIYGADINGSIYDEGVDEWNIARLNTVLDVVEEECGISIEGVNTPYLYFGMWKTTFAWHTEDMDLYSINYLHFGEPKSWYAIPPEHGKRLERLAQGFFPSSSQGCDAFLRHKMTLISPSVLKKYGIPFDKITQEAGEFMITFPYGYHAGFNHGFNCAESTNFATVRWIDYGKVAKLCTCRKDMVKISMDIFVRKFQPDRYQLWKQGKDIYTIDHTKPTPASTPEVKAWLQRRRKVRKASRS
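System – N-terminal GST-fused human GASC-1 (KDM4C) fragment, residues 2-372 · Input – enzyme final amount 10 nM · Technique – LANCE TR-FRET, Eu antibody, ULight-streptavidin, EDTA, ex 340 nm, em 618/671 nm · Medium – HEPES buffer, pH 7.5, plus ascorbate · Incubation – enzyme reaction 30 min, then detection 60 min, both room temperature · Reagent – H3K9me3 peptide with Fe(II)/2OG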
T cruzi growth-1: blocks T. cruzi growth in NIH3T3 culture. T. cruzi beta-gal in NIH3T3, GalScreen luminescence, 90 h. inhibition, % at 8.34 µM. 5.9% of 77,000 active;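 active = mean inhibition above about 93%, with at least 55% of replicates each passing it, limit read from the data, passing the limit was not always enough; inconclusive = only one of those two conditions holds; inactive = neither condition holds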
T cruzi growth-2: inhibitors of T. cruzi proliferation; shares compounds with T cruzi growth-1; T. cruzi beta-gal in NIH3T3, GalScreen luminescence, 90 h; inhibition, % at 8.35 µM; 72% of 5,600 active;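 active = mean replicate inhibition above about 95% and at least 55% of replicates individually reaching it, limit read from the data; inconclusive = only one of the two criteria is met; inactive = neither criterion is met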
T cruzi growth-3: inhibitors of T. cruzi proliferation. shares compounds with T cruzi growth-1. T. cruzi beta-gal in NIH3T3, GalScreen luminescence, 90 h. inhibition, % at 2.09 µM. 21% of 5,600 active;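 active = mean inhibition above about 95%, with at least 55% of replicates also reaching it, limit read from the data; inconclusive = meets just one of the two conditions; inactive = meets neither condition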;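 also: plate controls were neutral control median for no effect and positive control median for full effect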
NIH3T3 tox: kills mouse NIH/3T3 fibroblasts | shares compounds with T cruzi growth-1 | NIH/3T3 viability, CellTiter-Glo ATP luminescence, 90 h | cytotoxicity (signal decrease), % at 8.35 µM | 14% of 5,600 active | AID 651742;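 active = mean signal decrease across replicates above about 35% based on untreated-well scatter, with enough replicates individually passing, limit read from the data; inconclusive = no rule stated though some were filed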;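 also: 0% = median of neutral control wells and 100% = median of positive control wells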
3T3 cytotox 2: cytotoxicity in mouse NIH/3T3 fibroblasts; shares compounds with T cruzi growth-1; NIH/3T3 viability, CellTiter-Glo ATP luminescence, 90 h; inhibition, % at 24.9 µM; 56% of 5,600 active;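 active = mean loss of cell viability signal at or above a set limit, and enough replicates individually reaching it; inconclusive = meets only the mean limit or only the replicate share; inactive = meets neither condition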;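 also: 0% = median of neutral control wells and 100% = median of positive control wells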
* hit, by the source's call; u = inconclusive; x = no result given; ! = not confirmed by another sample. This excerpt belongs to a sample that is enriched for hits.

SMILES	IDH1 R132H inh	GASC1 inh	T cruzi growth-1	T cruzi growth-2	T cruzi growth-3	NIH3T3 tox	3T3 cytotox 2
O=C(C[C@@H]1CC[C@@H]2[C@H](COC[C@@H](O)CN2Cc2ccccc2F)O1)N[C@@H]1CCN(Cc2ccccc2)C1	x	1.0	98.6*	80.2	45.9	-17.5	-47.0
Cc1ccc(S(=O)(=O)N(C)C[C@@H]2Oc3c(NC(=O)Nc4ccccc4)cccc3C(=O)N([C@@H](C)CO)C[C@@H]2C)cc1	0.2	-1.5	19.0	x	x	x	x
CCCNC(=O)N1[C@H](C#N)[C@@H](c2ccc(C3=CCCCC3)cc2)[C@@H]1CO	x	-1.6	103.1*	105.2*	72.1	15.6	-41.1
C[C@@H]1CCCCO[C@H](CN(C)Cc2ccc(Cl)c(Cl)c2)[C@@H](C)CN([C@H](C)CO)C(=O)c2cc(NC(=O)Nc3ccc(F)cc3)ccc2O1	-0.9	-1.2	101.9*	u	107.7*	20.6	8.3
COc1cccc(-c2ccc([C@@H]3[C@@H](CO)N(C(=O)Cc4ccccc4)[C@H]3C#N)cc2)c1	x	2.0	85.1	x	x	x	x
COc1ccccc1C1C(C(=O)c2sc(C)nc2C)C(=O)C(=O)N1CCCN1CCOCC1 (stereo unspecified)	-0.1	x	x	x	x	x	x
N#C[C@H]1N[C@H](CO)[C@H]1c1ccc(-c2ccccc2F)cc1	x	0.1	75.3	x	x	x	x
Cc1ccc(NC(=O)CSc2nc3ccccc3o2)cc1Cl	-0.3	x	x	x	x	x	x
Cc1ccc(OCC(=O)Nc2ccc3oc(-c4cccnc4)nc3c2)cc1C	0.2	x	x	x	x	x	x
C[C@H](CO)N1C[C@H](C)[C@H](CN(C)Cc2ccc(Oc3ccccc3)cc2)Oc2ccc(NS(=O)(=O)c3ccc(Cl)cc3)cc2C1=O	x	1.0	u	106.9*	63.9	-0.2	104.4*
C[C@H]1CN([C@@H](C)CO)C(=O)c2cc(C#Cc3ccccn3)cnc2O[C@@H]1CN(C)Cc1cncnc1	0.1	1.5	111.0*	108.3*	22.7	-12.3	5.2
C[C@@H]1CN([C@@H](C)CO)C(=O)c2cc(NC(=O)Nc3ccc(F)cc3)ccc2O[C@@H](C)CCCCO[C@@H]1CN(C)S(=O)(=O)c1ccccc1	-1.5	-0.6	103.2*	70.0	-13.0	6.8	10.1
CO[C@@H]1CN(C)C(=O)c2cc(NC(=O)C3CCCCC3)ccc2OC[C@H](C)NC[C@@H]1C	-0.1	-0.2	42.1	x	x	x	x
CN(C)CCNC(=O)c1cc(-c2cccnc2)nc2c(Cl)cccc12	-0.2	x	x	x	x	x	x
COc1ccc(C#Cc2ccc([C@H]3[C@H]4CN(C(=O)c5ccncc5)CCCCN4[C@H]3CO)cc2)cc1	x	-0.2	104.8*	63.6	-18.0	50.0*	53.8*
COc1ccc(NC(=O)N(C)C[C@H]2Oc3cc(-c4cccc(C(=O)N(C)C)c4)ccc3S(=O)(=O)N([C@H](C)CO)C[C@@H]2C)cc1	-0.8	2.8	x	x	x	x	x
COc1cccc(C#Cc2ccc3c(c2)[C@@H]2[C@@H](CCN2S(=O)(=O)c2ccccc2)[C@@H](CO)N3)c1	x	-25.1	x	x	x	x	x
COC(=O)c1c(NC(=O)c2ccc(N(C)S(=O)(=O)c3ccccc3)cc2)sc2c1CCCC2	0.4	x	x	x	x	x	x
O=C(CCN1C(=O)C2C3C=CC(C3)C2C1=O)Nc1cccc2ccccc12 (stereo unspecified)	0.3	x	x	x	x	x	x
CCCCN1C(=O)C(O)(CC(=O)c2ccco2)c2ccccc21 (stereo unspecified)	0.5	x	x	x	x	x	x
C[C@H](CO)N1C[C@H](C)[C@@H](CN(C)C(=O)c2ccc(F)cc2)Oc2cc(-c3cccc(C#N)c3)ccc2S1(=O)=O	3.9	0.4	47.7	x	x	x	x
CNC[C@@H]1Oc2cc(C#Cc3ccccc3OC)ccc2S(=O)(=O)N([C@H](C)CO)C[C@H]1C	-2.3	-1.6	102.5*	102.0*	69.0	27.0	102.6*
Cc1c(Cl)ccc2c(C(=O)NCCCn3cc(Br)cn3)cc(-c3ccncc3)nc12	1.0	x	x	x	x	x	x
CCNS(=O)(=O)c1ccc(NC(=O)c2cc(-c3ccncc3)nc3c(C)c(Cl)ccc23)cc1	1.6	x	x	x	x	x	x
C[C@@H]1CN([C@H](C)CO)S(=O)(=O)c2ccc(-c3ccc(C#N)cc3)cc2O[C@H]1CN(C)C(=O)Nc1cc(F)ccc1F	x	15.1	109.4*!	78.5	53.3	80.7*	83.0*
SMILES	IDH1 R132H inh	GASC1 inh	T cruzi growth-1	T cruzi growth-2	T cruzi growth-3	NIH3T3 tox	3T3 cytotox 2
C[C@@H]1CCCCO[C@H](CN(C)C(=O)NC2CCCCC2)[C@H](C)CN([C@@H](C)CO)C(=O)c2cc(NS(=O)(=O)c3ccccc3)ccc2O1	0.9	-1.4	102.1*	104.2*	42.6	-2.9	-5.8
COc1ccccc1C#Cc1ccc2c(c1)O[C@@H](CN(C)Cc1ccncc1)[C@@H](C)CN([C@@H](C)CO)S2(=O)=O	-0.3	12.1	123.0*	101.1*	100.6*	10.1	40.1*
C[C@@H]1CN([C@@H](C)CO)C(=O)c2cc(NC(=O)C3CCCCC3)ccc2O[C@@H]1CN(C)Cc1ccc(-c2ccccc2)cc1	1.4	0.9	u	103.7*	82.5	24.3	79.8*
C[C@@H]1CCCCO[C@@H](CN(C)Cc2ccc(Cl)c(Cl)c2)[C@@H](C)CN([C@@H](C)CO)C(=O)c2cc(NC(=O)Cc3ccccc3)ccc2O1	0.3	1.4	97.9*	106.2*	76.1	-7.0	-13.6
C[C@@H]1CN([C@H](C)CO)C(=O)c2cc(C#CC3CCCCC3)cnc2O[C@@H]1CN(C)Cc1cncnc1	-1.3	-2.3	53.0	x	x	x	x
COC(=O)CSc1nc(-c2cccc(C)c2)nc2c1CCCC2	-0.4	x	x	x	x	x	x
C[C@H]1CCCCO[C@H](CN(C)S(=O)(=O)c2ccccc2)[C@@H](C)CN([C@@H](C)CO)C(=O)c2cc(NS(=O)(=O)c3cccs3)ccc2O1	0.0	-1.9	60.9	x	x	x	x
C[C@H](CO)N1C[C@H](C)[C@@H](CN(C)C(=O)Nc2cc(F)ccc2F)Oc2cc(-c3ccc(C#N)cc3)ccc2S1(=O)=O	x	-1.5	117.8*	101.3*	27.9	46.2*	82.8*
C[C@H](CO)N1C[C@H](C)[C@@H](CN(C)S(=O)(=O)c2ccc(F)cc2)OCCCC[C@H](C)Oc2ccc(NC(=O)Nc3ccc4c(c3)OCO4)cc2C1=O	4.2	17.5	99.9*	110.1*	62.2	-23.2	4.1
COc1ccccc1NC(=O)N1CC[C@@H]2[C@H]1c1cc(C#Cc3ccc(F)cc3)ccc1N(C)[C@@H]2CO	x	-0.8	u	98.5*	111.3*	2.4	12.2
C/C=C/c1ccc([C@@H]2[C@H]3CN(S(=O)(=O)c4ccccc4)CCCCN3[C@H]2CO)cc1	x	-1.0	83.9	x	x	x	x
O=C(CCCCCC(=O)Nc1ccccc1O)N/N=C/c1ccccc1O	0.2	x	x	x	x	x	x
C[C@@H]1CCCCO[C@@H](CN(C)CC2CC2)[C@H](C)CN([C@@H](C)CO)C(=O)c2cc(NS(=O)(=O)c3ccc(Cl)cc3)ccc2O1	x	x	72.9	x	x	x	x
COc1ccc(S(=O)(=O)N(C)C[C@@H]2Oc3c(NC(=O)Nc4cccc5ccccc45)cccc3C(=O)N([C@H](C)CO)C[C@@H]2C)cc1	-0.5	10.6	125.8*	u	64.9	33.4	30.2*
